Measurements reported in ChEMBL document CHEMBL5107962, “Covalent sortase A inhibitor ML346 prevents Staphylococcus aureus infection of Galleria mellonella” (RSC Med Chem, 2022).
Active and inactive are the calls of the source. The calls are words filed in the database; no cut-off is given here.

What was measured:
[1] = Irreversible inhibition of recombinant Streptococcus pyogenes sortase A deltaN81 expressed in Escherichia coli BL21(DE3) cells using Abz-LPATG-Dnp as substrate preincubated for 20 mins followed by substrate addition and measured every 1 min for 15 mins by FRET-based assay
[2] = system: Staphylococcus aureus; assay: Antibiofilm activity against methicillin-resistant Staphylococcus aureus USA300 assessed as reduction in biofilm biomass at 25 to 200 uM incubated for 18 hrs by crystal violet staining based microplate reader analysis; format: functional, organism-based; conditions: dose 25-200 µM
In short: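 S. aureus overnight culture diluted 1:1000 in TSB with inhibitor, grown static at 37 °C for 18 h. Wells rinsed with PBS, fixed with methanol 10 min, stained with 0.1% crystal violet 15 min. Stain dissolved in 33% acetic acid and A600 read. Three independent experiments, mean ± SEM.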

[3] = system: Staphylococcus aureus; assay: Irreversible inhibition of recombinant Staphylococcus aureus sortase A deltaN24 C184A mutant expressed in Escherichia coli BL21(DE3) cells assessed as thermal stabilization by measuring change in melting temperature incubated for 15 mins by Nano DSF assay
In short: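 40 µg SaSrtAΔN24 (wild type or C184A) in 100 µL 50 mM Tris-HCl pH 9.0, 150 mM NaCl, 5 mM CaCl2 incubated with compound for 15 min at room temperature, then centrifuged. Label-free nanoDSF read at 330/350 nm while ramping 30–90 °C at 2 °C per min. Tm taken from the first derivative of the ratio.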

[4] = system: Sortase A (Staphylococcus aureus), Q9S446 [UNDEFINED MUTATION]; assay: Irreversible inhibition of recombinant Staphylococcus aureus sortase A deltaN24 expressed in Escherichia coli BL21(DE3) cells using Abz-LPATG-Dnp as substrate assessed as […] preincubated for 60 mins followed by substrate addition and measured every 1 min for 15 mins by fluorescence intensity based assay; conditions: time 75.0 min
In short: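 Variable inhibitor concentrations incubated with SaSrtAΔN24 or SpSrtAΔN81 for different times, followed by FRET enzyme kinetics with Abz-LPATG-Dnp. kobs fitted as kinact × [I]/(KI + [I]) to give kinact and KI.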

[5] = Irreversible inhibition of recombinant Streptococcus pyogenes sortase A deltaN81 expressed in Escherichia coli BL21(DE3) cells using Abz-LPATG-Dnp as substrate preincubated for 10 mins followed by substrate addition and measured every 1 min for 15 mins by FRET-based assay
[6] = Irreversible inhibition of recombinant Streptococcus pyogenes sortase A deltaN81 expressed in Escherichia coli BL21(DE3) cells using Abz-LPATG-Dnp as substrate preincubated for 60 mins followed by substrate addition and measured every 1 min for 15 mins by FRET-based assay
[7] = target: T1, Sortase A (Staphylococcus aureus, UniProt Q9S446); assay: Irreversible inhibition of recombinant Staphylococcus aureus sortase A deltaN24 expressed in Escherichia coli BL21(DE3) cells using Abz-LPATG-Dnp as substrate preincubated for 60 mins followed by substrate addition and measured every 1 min for 15 mins by FRET-based assay
In short: (§1)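 SaSrtAΔN24 preincubated with compound for 10, 20, 40 or 60 min before FRET IC50 determination with Abz-LPATG-Dnp in Tris pH 7.5, NaCl, CaCl2 buffer.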

[8] = system: Staphylococcus aureus; assay: Antibacterial activity against Staphylococcus aureus Newman assessed as inhibition of bacterial growth incubated for 16 to 18 hrs; format: functional; conditions: time 16-18 hrs
In short: (§2)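 Broth microdilution: S. aureus in TSB, E. coli in LB. Overnight cultures diluted 1:1000, grown at 37 °C to A600 0.6, then diluted 1:400 into two-fold compound dilutions. Incubated 16–18 h at 37 °C without shaking. MIC taken as the lowest concentration with no visible growth. Two independent experiments.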

[9] = Toxicity in Galleria mellonella larvae assessed as survivability measured after 120 hrs
In short: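 G. mellonella larvae (2-2.5 cm, creamy), starved 24 h, injected with 10 µL compound in vehicle (5% DMSO, 20% PEG300, 75% PBS with 6.6% solutol HS-15). Kept at 37 °C; survival and appearance recorded over 120 h with photography. Three independent experiments.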

[10] = Inhibition of recombinant Streptococcus pyogenes sortase A deltaN81 transpeptidation expressed in Escherichia coli BL21 (DE3) cells using IsdA64 to 323 as substrate preincubated for 20 mins followed by substrate addition and measured after 1.5 hrs by SDS-PAGE-based assay
In short: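 SrtA (200 µg mL-1) preincubated with inhibitor (1–50 µM) for 20 min at room temperature in Tris pH 7.5, NaCl, CaCl2 buffer. IsdA64-323 (300 µg mL-1 final) and 3 mM (Gly)3 added, incubated at 37 °C for 1.5 h, then run on 12% SDS-PAGE. IC50 from band quantification of precursor and mature product. Two independent experiments.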

[11] = system: Escherichia coli; assay: Antibacterial activity against Escherichia coli AB1157 assessed as inhibition of bacterial growth incubated for 16 to 18 hrs; format: functional; conditions: time 16-18 hrs; in short: as §2
[12] = system: Staphylococcus aureus; assay: Anti-virulence activity against Staphylococcus aureus Newman harbouring deltasrtA mutant assessed as decrease in cell-wall anchored SpA level at 25 to 200 uM by FITC-labelled human IgG based […]; format: functional, organism-based; conditions: dose 25-200 µM
In short: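 S. aureus grown in TSB (1:1000 dilution) with inhibitor until A600 1.0. Washed cells incubated with FITC-labelled human IgG in PBS for 30 min at room temperature in the dark, rinsed, and read by fluorescence. Three technical replicates, three independent experiments. Mean ± SEM, unpaired two-tailed Student's t test (n = 3).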

[13] = system: Streptococcus pyogenes; assay: Irreversible inhibition of recombinant Streptococcus pyogenes sortase A deltaN81 expressed in Escherichia coli BL21(DE3) cells using Abz-LPATG-Dnp as substrate assessed as increase in Km preincubated for 60 mins followed by substrate addition and measured every 1 min for 15 mins by FRET-based assay; conditions: time 75.0 min
In short: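 SrtA (5 µM) incubated 1 h at room temperature with compound or DMSO, then inhibitor removed by centrifugal filtration. Aliquots taken before and after filtration were assayed with Abz-LPATG-Dnp (0.78–200 µM for Sa enzyme, 0.2–50 µM for Sp enzyme) at ex 309/em 420 nm for 15 min. Km fitted; MTSET as control; triplicates, run in duplicate.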

[14] = target: Cathepsin B (Homo sapiens, UniProt P07858); assay: Inhibition of cathepsin B (unknown origin) using Cbz-Phe-Arg-AMC as substrate at 20 uM preincubated for 5 mins followed by substrate addition and measured after 10 mins by fluorometric assay; conditions: time 15.0 min
In short: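 Cbz-Phe-Arg-AMC added (40 µM for B, 80 µM for L) and fluorescence read at ex 380/em 460 nm over 10 min. E64 at 6.25 nM as control. Triplicates, two experiments.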

[15] = target: T1, Sortase A; assay: Irreversible inhibition of recombinant Staphylococcus aureus sortase A deltaN24 expressed in Escherichia coli BL21(DE3) cells using Abz-LPATG-Dnp as substrate preincubated for 20 mins followed by substrate addition and measured every 1 min for 15 mins by FRET-based assay; in short: as §1
[16] = system: Staphylococcus aureus; assay: […] activity against compound pretreated wild type Staphylococcus aureus Newman infected in Galleria mellonella larvae assessed as pathogenicity by measuring melanization after 24 hrs of bacterial injection; format: functional, organism-based
In short: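 S. aureus diluted 1:1000 with or without compound and grown to A600 1.0. 10 µL of a 1 × 10^7 CFU mL-1 PBS suspension injected into the last proleg of starved larvae, held at 37 °C. Larvae chilled on ice and photographed at 24 h to score melanization. ΔsrtA strain used as control.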

For `COc1ccc(/C=C/C=C2C(=O)NC(=O)NC2=O)cc1`, the IC50 [1] was 2300 nM, the Activity [2] was “Active” and the ΔTm [3] was -0.1 °C. The Ratio [4] was 0.075 µM⁻¹ min⁻¹, the IC50 [5] was 3700 nM and the IC50 [6] was 700 nM. The IC50 [7] was 300 nM, the MIC [8] was over 512 µg/mL and the Activity [9] was “Non-Toxic”. The IC50 [10] was 5880 nM, the MIC [11] was over 512 µg/mL and the Activity [12] was “Active”. For the same compound, the inhibition [13] was “Active”, the inhibition [14] was “Active” and the IC50 [15] was 500 nM. The Activity [16] was “Active”.
